Measurements as given in ChEMBL document CHEMBL5058577, “EUbOPEN Chemogenomics Library 2 (Multiplex)” (2022).

System: HEK-293T
Assay: Multiplex assay against HEK293T
Format: toxicity, cell-based
Conditions: human
Summary of the method: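 Live cells were stained at seeding with Hoechst33342, BioTracker Green Microtubule Cytoskeleton Dye, MitoTracker Red and Annexin V Alexa Fluor 680, then imaged on a CQ1 microscope at 37°C and 5% CO2 after compound addition. CellPathfinder machine-learning gating split cells into Hoechst high-intensity objects or normal cells. Normal cells were split into healthy, pyknosed or fragmented nuclei, and pyknosed cells into mitotic or apoptotic. Tubulin, mitochondrial-mass and membrane-permeability phenotypes are per cents of healthy-nucleus cells.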

[1] = 12 h, 1 µM, compound concentration 1 uM, replicate 1
[2] = 12 h, 1 µM, compound concentration 1 uM, replicate 2
[3] = 12 h, 10 µM, compound concentration 10 uM, replicate 1
[4] = 12 h, 10 µM, compound concentration 10 uM, replicate 2
[5] = 24 h, 1 µM, compound concentration 1 uM, replicate 1
[6] = 24 h, 1 µM, compound concentration 1 uM, replicate 2
[7] = 24 h, 10 µM, compound concentration 10 uM, replicate 1
[8] = 24 h, 10 µM, compound concentration 10 uM, replicate 2
[9] = 48 h, 1 µM, compound concentration 1 uM, replicate 1
[10] = 48 h, 1 µM, compound concentration 1 uM, replicate 2
[11] = 48 h, 10 µM, compound concentration 10 uM, replicate 1
[12] = 48 h, 10 µM, compound concentration 10 uM, replicate 2

SMILES: CC[C@H]1OC(=O)[C@H](C)[C@@H](O[C@H]2C[C@@](C)(OC)[C@@H](O)[C@H](C)O2)[C@H](C)[C@@H](O[C@@H]2O[C@H](C)C[C@H](N(C)C)[C@H]2O)[C@@]2(C)CC(C)=C(O2)[C@H](C)[C@@H](O)[C@]1(C)O
- Population Apoptotic (%) [1]: 35%
- Population Fragmented Nuclei (%) [1]: 8%
- Population Healthy Nuclei (%) [1]: 74%
- Population Hoechst High Intensity Objects (%) [1]: 6%
- Population Membrane Permeable-Phenotype (%) [1]: 0%
- Population Mitochondria Different-Phenotype (%) [1]: 56%
- Population Mitotic Cells (%) [1]: 64%
- Population Normal (%) [1]: 93%
- Population Pyknosed Nuclei (%) [1]: 17%
- Population Tubulin-Different-Phenotype (%) [1]: 41%
- Total Cell Count [1]: 367
- Population Apoptotic (%) [2]: 45%
- Population Fragmented Nuclei (%) [2]: 3%
- Population Healthy Nuclei (%) [2]: 84%
- Population Hoechst High Intensity Objects (%) [2]: 7%
- Population Mitochondria Different-Phenotype (%) [2]: 72%
- Population Mitotic Cells (%) [2]: 54%
- Population Normal (%) [2]: 92%
- Population Pyknosed Nuclei (%) [2]: 11%
- Population Tubulin-Different-Phenotype (%) [2]: 27%
- Total Cell Count [2]: 300
- Population Apoptotic (%) [3]: 55%
- Population Fragmented Nuclei (%) [3]: 8%
- Population Healthy Nuclei (%) [3]: 71%
- Population Hoechst High Intensity Objects (%) [3]: 13%
- Population Membrane Permeable-Phenotype (%) [3]: 0%
- Population Mitochondria Different-Phenotype (%) [3]: 87%
- Population Mitotic Cells (%) [3]: 44%
- Population Normal (%) [3]: 86%
- Population Pyknosed Nuclei (%) [3]: 19%
- Population Tubulin-Different-Phenotype (%) [3]: 76%
- Total Cell Count [3]: 383
- Population Apoptotic (%) [4]: 56%
- Population Fragmented Nuclei (%) [4]: 11%
- Population Healthy Nuclei (%) [4]: 72%
- Population Hoechst High Intensity Objects (%) [4]: 10%
- Population Mitochondria Different-Phenotype (%) [4]: 91%
- Population Mitotic Cells (%) [4]: 43%
- Population Normal (%) [4]: 89%
- Population Pyknosed Nuclei (%) [4]: 16%
- Population Tubulin-Different-Phenotype (%) [4]: 77%
- Total Cell Count [4]: 217
- Population Apoptotic (%) [5]: 20%
- Population Fragmented Nuclei (%) [5]: 8%
- Population Healthy Nuclei (%) [5]: 78%
- Population Hoechst High Intensity Objects (%) [5]: 3%
- Population Membrane Permeable-Phenotype (%) [5]: 0%
- Population Mitochondria Different-Phenotype (%) [5]: 35%
- Population Mitotic Cells (%) [5]: 79%
- Population Normal (%) [5]: 96%
- Population Pyknosed Nuclei (%) [5]: 13%
- Population Tubulin-Different-Phenotype (%) [5]: 24%
- Total Cell Count [5]: 493
- Population Apoptotic (%) [6]: 35%
- Population Hoechst High Intensity Objects (%) [6]: 6%
- Population Mitochondria Different-Phenotype (%) [6]: 49%
- Population Mitotic Cells (%) [6]: 64%
- Population Normal (%) [6]: 93%
- Population Pyknosed Nuclei (%) [6]: 12%
- Population Tubulin-Different-Phenotype (%) [6]: 22%
- Total Cell Count [6]: 371
- Population Apoptotic (%) [7]: 42%
- Population Fragmented Nuclei (%) [7]: 9%
- Population Healthy Nuclei (%) [7]: 75%
- Population Hoechst High Intensity Objects (%) [7]: 11%
- Population Membrane Permeable-Phenotype (%) [7]: 0%
- Population Mitochondria Different-Phenotype (%) [7]: 74%
- Population Mitotic Cells (%) [7]: 57%
- Population Normal (%) [7]: 88%
- Population Pyknosed Nuclei (%) [7]: 15%
- Population Tubulin-Different-Phenotype (%) [7]: 75%
- Total Cell Count [7]: 499
- Population Apoptotic (%) [8]: 70%
- Population Fragmented Nuclei (%) [8]: 10%
- Population Healthy Nuclei (%) [8]: 71%
- Population Hoechst High Intensity Objects (%) [8]: 10%
- Population Mitochondria Different-Phenotype (%) [8]: 87%
- Population Mitotic Cells (%) [8]: 29%
- Population Normal (%) [8]: 89%
- Population Pyknosed Nuclei (%) [8]: 18%
- Population Tubulin-Different-Phenotype (%) [8]: 80%
- Total Cell Count [8]: 254
- Population Apoptotic (%) [9]: 30%
- Population Fragmented Nuclei (%) [9]: 12%
- Population Healthy Nuclei (%) [9]: 76%
- Population Hoechst High Intensity Objects (%) [9]: 8%
- Population Membrane Permeable-Phenotype (%) [9]: 0%
- Population Mitochondria Different-Phenotype (%) [9]: 28%
- Population Mitotic Cells (%) [9]: 69%
- Population Normal (%) [9]: 91%
- Population Pyknosed Nuclei (%) [9]: 11%
- Population Tubulin-Different-Phenotype (%) [9]: 21%
- Total Cell Count [9]: 718
- Population Apoptotic (%) [10]: 21%
- Population Healthy Nuclei (%) [10]: 78%
- Population Hoechst High Intensity Objects (%) [10]: 6%
- Population Mitochondria Different-Phenotype (%) [10]: 34%
- Population Mitotic Cells (%) [10]: 78%
- Population Normal (%) [10]: 93%
- Population Pyknosed Nuclei (%) [10]: 9%
- Population Tubulin-Different-Phenotype (%) [10]: 20%
- Total Cell Count [10]: 584
- Population Apoptotic (%) [11]: 50%
- Population Fragmented Nuclei (%) [11]: 12%
- Population Healthy Nuclei (%) [11]: 74%
- Population Hoechst High Intensity Objects (%) [11]: 10%
- Population Membrane Permeable-Phenotype (%) [11]: 1%
- Population Mitochondria Different-Phenotype (%) [11]: 61%
- Population Mitotic Cells (%) [11]: 50%
- Population Normal (%) [11]: 89%
- Population Pyknosed Nuclei (%) [11]: 12%
- Population Tubulin-Different-Phenotype (%) [11]: 56%
- Total Cell Count [11]: 671
- Population Apoptotic (%) [12]: 53%
- Population Healthy Nuclei (%) [12]: 75%
- Population Hoechst High Intensity Objects (%) [12]: 12%
- Population Membrane Permeable-Phenotype (%) [12]: 0%
- Population Mitochondria Different-Phenotype (%) [12]: 84%
- Population Mitotic Cells (%) [12]: 46%
- Population Normal (%) [12]: 87%
- Population Pyknosed Nuclei (%) [12]: 11%
- Population Tubulin-Different-Phenotype (%) [12]: 73%
- Total Cell Count [12]: 300
